# Assay results as given in ChEMBL document CHEMBL1146569, “The pterocellins, novel bioactive alkaloids from the marine bryozoan Pterocella vesiculosa” (J Nat Prod, 2003).
# Columns and labels:
# NCI-H226 = test: Growth inhibition of human NCI-H226 cells; format: functional
# SK-MEL-5 = test: Growth inhibition of human SK-MEL-5 cells; format: functional
# SK-OV-3 = test: Growth inhibition of human SKOV3 cells; format: functional
# [1] = test system: Trichophyton mentagrophytes; test: Antimicrobial activity against Trichophyton mentagrophytes assessed per disk; format: functional
# LOX IMVI = test: Growth inhibition of human LOXIMVI cells; format: functional
# NCI-H460 = test: Growth inhibition of human NCI-H460 cells; format: functional
# [2] = Growth inhibition of human […] cells; format: functional
# [3] = Cytotoxicity against african green monkey BSC1 cells at 40 ug/disk; format: cell-based; conditions: chlorocebus aethiops, bsc-1
# In short: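 BSC-1 cells (ATCC CCL 26), a line derived from African green monkey kidney, are the host cells of the combined antiviral/cytotoxicity assay. Cytotoxicity is scored on these cells within that assay.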
# RXF 393 = test: Growth inhibition of human RXF393 cells; format: functional
# OVCAR-4 = test: Growth inhibition of human OVCAR4 cells; format: functional
# CAKI-1 = test: Growth inhibition of human Caki1 cells; format: functional
# ACHN = test: Growth inhibition of human ACHN cells; format: functional
# COLO 205 = test: Growth inhibition of human COLO205 cells; format: functional
# HT-29 = test: Growth inhibition of human HT-29 cells; format: functional
# NCI-H23 = test: Growth inhibition of human NCI-H23 cells; format: functional
# Amorphotheca resinae = test: Antimicrobial activity against Cladosporium resinae assessed per disk; format: functional
# SR = test: Growth inhibition of human SR cells; format: functional
# NCI-H322M = test: Growth inhibition of human NCI-H322M cells; format: functional
# NCI-H522 = test: Growth inhibition of human NCI-H522 cells; format: functional
# SNB-19 = test: Growth inhibition of human SNB19 cells; format: functional
# HCC 2998 = test: Growth inhibition of human HCC2998 cells; format: functional
# OVCAR-3 = test: Growth inhibition of human OVCAR-3 cells; format: functional
# Escherichia coli = test: Antimicrobial activity against Escherichia coli assessed per disk; format: functional
# HOP-62 = test: Growth inhibition of human HOP62 cells; format: functional
# [4] = read-out: LC50 (the source's name)
structure (smiles),measurement,setting,value
COc1cn2c(cc1=O)C(=O)c1ccnc(Cc3ccccc3)c1-2 [PTEROCELLIN B],TGI,NCI-H226,3500 nM
same,CC50,NCI-H226; [4],8400 nM
same,GI50,SK-MEL-5,100 nM
same,TGI,SK-MEL-5,300 nM
same,CC50,SK-MEL-5; [4],500 nM
same,GI50,SK-OV-3,2700 nM
same,TGI,SK-OV-3,13800 nM
same,CC50,SK-OV-3; [4],47100 nM
same,MIC,[1],3.9 µg
same,GI50,LOX IMVI,400 nM
same,LC50,LOX IMVI,13200 nM
same,TGI,LOX IMVI,2400 nM
same,GI50,NCI-H460,200 nM
same,LC50 (concentration causing 50% cell kill),NCI-H460,5500 nM
same,TGI,NCI-H460,800 nM
same,GI50,[2],1500 nM
same,TGI,[2],4900 nM
same,CC50,[2]; [4],> 100000 nM
same,Activity,[3],Toxic
same,GI50,RXF 393,2400 nM
same,LC50,RXF 393,45200 nM
same,TGI,RXF 393,6900 nM
same,GI50,OVCAR-4,1300 nM
same,LC50,OVCAR-4,5600 nM
same,TGI,OVCAR-4,2700 nM
same,GI50,CAKI-1,1500 nM
same,TGI,CAKI-1,3300 nM
same,CC50,CAKI-1; [4],7400 nM
same,GI50,ACHN,1100 nM
same,TGI,ACHN,2900 nM
same,CC50,ACHN; [4],7800 nM
same,GI50,COLO 205,700 nM
same,TGI,COLO 205,2300 nM
same,CC50,COLO 205; [4],6100 nM
same,GI50,HT-29,500 nM
same,LC50,HT-29,27300 nM
same,TGI,HT-29,3200 nM
same,GI50,NCI-H23,100 nM
same,LC50 (concentration causing 50% net cell kill),NCI-H23,700 nM
same,TGI,NCI-H23,300 nM
same,MIC,Amorphotheca resinae,>60 µg
same,GI50,SR,200 nM
same,TGI,SR,1300 nM
same,CC50,SR; [4],3700 nM
same,GI50,NCI-H322M,1100 nM
same,LC50 (concentration killing 50% of cells),NCI-H322M,4700 nM
same,TGI,NCI-H322M,2200 nM
same,GI50,NCI-H522,1100 nM
same,TGI,NCI-H522,2400 nM
same,CC50,NCI-H522; [4],5200 nM
same,GI50,SNB-19,1600 nM
same,TGI,SNB-19,3300 nM
same,CC50,SNB-19; [4],7000 nM
same,GI50,HCC 2998,400 nM
same,LC50 (concentration killing 50% of cells),HCC 2998,3200 nM
same,TGI,HCC 2998,1000 nM
same,GI50,OVCAR-3,200 nM
same,TGI,OVCAR-3,600 nM
same,CC50,OVCAR-3; [4],3200 nM
same,MIC,Escherichia coli,>60 µg
same,GI50,HOP-62,1000 nM
same,TGI,HOP-62,2100 nM
same,CC50,HOP-62; [4],4600 nM
